Results: ChEMBL document CHEMBL4033790, “Design and Synthesis of Novel Deuterated Ligands Functionally Selective for the γ-Aminobutyric Acid Type A Receptor (GABAAR) α6 Subtype with Improved Metabolic Stability and Enhanced Bioavailability” (J Med Chem, 2018)
≈ marks a conversion by molar mass, not a printed value. Calls of active or inactive are those of the source. The calls are words filed in the database; no cut-off is given here.

Tests used:
Rattus norvegicus [1] = organism: Rattus norvegicus; assay: Displacement of [3H]-flunitrazepam from rat brain GABA-A receptor benzodiazepine site […] at 10 uM after 60 to 90 mins by scintillation counting
[2] = Solubility of the compound in 0.01M HCl at pH 2 after 2 hrs by LC-MS analysis; format: physicochemical; settings: buffer, pH 2, 2 h
How it was run: (§1)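 10 mg compound dissolved in 2 mL DMAC; 10 μL of this added to 2 mL DI water (pH 7, sonicated) or 2 mL 0.01 M aq HCl (pH 2), held 2 h at 37 °C. Filtered through 0.45 micron filter, then quantified by LC-MS in SIM mode against calibration curves of standards in DMAC (n = 5); n=3.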

Mus musculus [3] = assay: Neurotoxicity in Swiss Webster mouse assessed as induction of motor impairment at 40 mg/kg administered via oral gavage measured after 10 to 60 mins by rotarod method; format: toxicity, organism-based; settings: in vivo
How it was run: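 Female mice were given a single oral gavage dose of 40 mg/kg, either in 50% PBS/40% propylene glycol/10% DMSO or, for poorly soluble compounds, in 2% polyethylene glycol plus 2.5% hydroxymethyl cellulose. Rotarod performance was tested 10, 30 and 60 min after dosing, with diazepam 5 mg/kg as positive control.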

[4] = target: GABA-A receptor; alpha-3/beta-3/gamma-2 (Homo sapiens) (UniProt P18507+P28472+P34903); assay: Positive allosteric modulation of GABA-A receptor alpha3beta3gamma2 (unknown origin) expressed in Xenopus laevis oocytes assessed as potentiation of EC3 GABA induced currents up to 1 uM at -60 mV holding potential by electrophysiological method relative to GABA; format: cell-based
How it was run: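 Stage 5–6 defolliculated Xenopus oocytes were injected with 2.5 ng total mRNA per oocyte: α1, α2, α3 or α5 with β3 and γ2 at 1:1:5, and α4 or α6 with β3 and γ2 at 3:1:5. Oocytes were kept ≥36 h at 18 °C in NDE medium before recording. Compounds were co-applied with GABA titrated to EC3-5 for each oocyte. Curves were fitted with the Hill equation; mean ± SEM from ≥3 oocytes across two batches.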

[5] = target: Voltage-gated inwardly rectifying potassium channel KCNH2 (Homo sapiens, UniProt Q12809); assay: Displacement of [3H]-dofetilide from human ERG expressed in HEK cell membranes at >10 uM after 60 to 90 mins by scintillation counting
[6] = target: D(1B) dopamine receptor (Homo sapiens) (UniProt P21918); assay: Displacement of [3H]-[…] from human recombinant dopamine D5 receptor expressed in HEK293 cells at 10 uM after 60 to 90 mins by scintillation counting; format: cell-based
How it was run: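 Primary single-concentration radioligand displacement screen run by the NIMH Psychoactive Drug Screening Program across a 46-target panel that includes hERG. The read-out is percent inhibition of specific radioligand binding. Any compound displacing more than 50% of radioligand went on to secondary binding assays to determine Ki.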

Liver = assay: Half life in human liver microsomes at 10 uM by LC-MS/MS analysis; format: ADME, microsome
How it was run: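 Compound at 10 μM final was preincubated 5 min at 37 °C with NADPH regenerating system in phosphate buffer, pH 7.4. Human or mouse liver microsomes (0.5 mg/mL protein) were added to start the reaction. Samples were taken at 0 (no microsomes) and 10–60 min and measured by LC-MS/MS against an internal standard. Half-life = 0.693/k, with k the slope of ln peak-area ratio versus time. Three experiments, each in duplicate.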

[7] = Aqueous solubility of the compound in DI water at pH 7 after 2 hrs by LC-MS analysis; format: physicochemical; settings: buffer, pH 7, 2 h; how it was run: as §1
Rattus norvegicus [8] = assay: Toxicity in Wistar rat assessed as open arm entries at 10 mg/kg, ip administered for 45 mins measured for 5 min by elevated plus maze apparatus method (reference value: 23.07 +/- 5.47%); format: organism-based; settings: in vivo
[9] = Drug metabolism in mouse liver microsomes assessed as CYP450 mediated-O-demethylated 7-hydroxy-2-(4-hydroxyphenyl)-2H-pyrazolo[4,3-c]quinolin-3(5H)-one metabolite formation after 60 mins by LC-MS analysis; format: ADME; settings: 1 h
How it was run: (§2)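 The 60-min samples from the human or mouse liver microsome incubations (10 µM compound, 0.5 mg/mL protein, NADPH regenerating system, 37 °C, pH 7.4) were run on LC-MS in SIM mode with dual ESI/APCI ionization. The method was calibrated to each component's retention time and mass, and the peak intensities of the parent and O-demethylated metabolites were measured.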

[10] = Drug metabolism in human liver microsomes assessed as CYP450 mediated-O-demethylated 2-(4-hydroxyphenyl)-7-methoxy-2H-pyrazolo[4,3-c]quinolin-3(5H)-one metabolite formation after 60 mins by LC-MS analysis; format: ADME; settings: 1 h; how it was run: as §2
[11] = Drug metabolism in mouse liver microsomes assessed as CYP450 mediated-O-demethylated 7-hydroxy-2-[4-(trideuteriomethoxy)phenyl]-5H-pyrazolo[4,3-c]quinolin-3-one metabolite formation after 60 mins by LC-MS analysis; format: ADME; settings: 1 h; how it was run: as §2
[12] = Drug metabolism in human liver microsomes assessed as CYP450 mediated-O-demethylated 7-hydroxy-2-(4-hydroxyphenyl)-2H-pyrazolo[4,3-c]quinolin-3(5H)-one metabolite formation after 60 mins by LC-MS analysis; format: ADME; settings: 1 h; how it was run: as §2
Rattus norvegicus [13] = assay: Toxicity in Wistar rat assessed as total distance traveled at 10 mg/kg, ip administered for 45 mins measured for 5 min by elevated plus maze method (reference value: 6.71 +/- 0.56 meter); format: organism-based; settings: in vivo
Rattus norvegicus [14] = assay: Toxicity in Wistar rat assessed as total distance traveled at 10 mg/kg, ip administered for 45 mins by cued water-maze method (reference value: 8.04 +/- 1.16 meter); format: organism-based; settings: in vivo, 0.75 h
HepG2 = assay: Cytotoxicity against human HepG2 cells assessed as reduction in cell viability up to 400 uM after 48 hrs by CellTiter-Glo assay; format: cell-based; settings: hepg2, 48 h
How it was run: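 HEK293T and HepG2 cells grown in high-glucose DMEM with non-essential amino acids, 10 mM HEPES, penicillin/streptomycin and 10% heat-inactivated FBS. Cells were harvested with trypsin and plated; compound was pin-transferred 3 h later. Incubation was 48 h, then CellTiter-Glo luminescence was read. Controls were DMSO (negative) and a cytotoxic aminoketone (positive). Quadruplicates, three independent runs, normalized to controls, nonlinear regression.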

Brain = assay: Fraction unbound in Wistar rat brain at 10 mg/kg, ip administered as single dose measured at 5 to 720 mins post dose by HPLC-MS/MS analysis; format: ADME, organism-based; settings: in vivo
How it was run: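 Free fraction in rat plasma and brain tissue was measured in vitro by rapid equilibrium dialysis. Exposure came from male Wistar rats (250-350 g) given a single 10 mg/kg IP dose, as a 5 mg/ml suspension in 85% water, 14% propylene glycol and 1% Tween 80. Three rats per time point (5–720 min); brain analysed by HPLC-MS/MS after solid-phase extraction.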

Mus musculus [15] = assay: Neurotoxicity in Swiss Webster mouse assessed as induction of motor impairment at 55 mg/kg administered via oral gavage measured after 10 to 60 mins by rotarod method; format: toxicity, organism-based; settings: in vivo
Mus musculus [16] = assay: Hyperlocomotor activity in C57BL/6 mouse assessed as total distance travelled at 3 to 10 mg/kg, ip after 60 mins in presence of diazepam; format: ADME, organism-based; settings: in vivo, 1 h
Rattus norvegicus [17] = assay: Toxicity in Wistar rat assessed as average swim speed at 10 mg/kg, ip administered for 45 mins by cued water-maze apparatus method (reference value: 0.21 +/- 0.01 meter/s); format: organism-based; settings: in vivo, 0.75 h

Chain of Voltage-gated inwardly rectifying potassium channel KCNH2 (Q12809 whole entry): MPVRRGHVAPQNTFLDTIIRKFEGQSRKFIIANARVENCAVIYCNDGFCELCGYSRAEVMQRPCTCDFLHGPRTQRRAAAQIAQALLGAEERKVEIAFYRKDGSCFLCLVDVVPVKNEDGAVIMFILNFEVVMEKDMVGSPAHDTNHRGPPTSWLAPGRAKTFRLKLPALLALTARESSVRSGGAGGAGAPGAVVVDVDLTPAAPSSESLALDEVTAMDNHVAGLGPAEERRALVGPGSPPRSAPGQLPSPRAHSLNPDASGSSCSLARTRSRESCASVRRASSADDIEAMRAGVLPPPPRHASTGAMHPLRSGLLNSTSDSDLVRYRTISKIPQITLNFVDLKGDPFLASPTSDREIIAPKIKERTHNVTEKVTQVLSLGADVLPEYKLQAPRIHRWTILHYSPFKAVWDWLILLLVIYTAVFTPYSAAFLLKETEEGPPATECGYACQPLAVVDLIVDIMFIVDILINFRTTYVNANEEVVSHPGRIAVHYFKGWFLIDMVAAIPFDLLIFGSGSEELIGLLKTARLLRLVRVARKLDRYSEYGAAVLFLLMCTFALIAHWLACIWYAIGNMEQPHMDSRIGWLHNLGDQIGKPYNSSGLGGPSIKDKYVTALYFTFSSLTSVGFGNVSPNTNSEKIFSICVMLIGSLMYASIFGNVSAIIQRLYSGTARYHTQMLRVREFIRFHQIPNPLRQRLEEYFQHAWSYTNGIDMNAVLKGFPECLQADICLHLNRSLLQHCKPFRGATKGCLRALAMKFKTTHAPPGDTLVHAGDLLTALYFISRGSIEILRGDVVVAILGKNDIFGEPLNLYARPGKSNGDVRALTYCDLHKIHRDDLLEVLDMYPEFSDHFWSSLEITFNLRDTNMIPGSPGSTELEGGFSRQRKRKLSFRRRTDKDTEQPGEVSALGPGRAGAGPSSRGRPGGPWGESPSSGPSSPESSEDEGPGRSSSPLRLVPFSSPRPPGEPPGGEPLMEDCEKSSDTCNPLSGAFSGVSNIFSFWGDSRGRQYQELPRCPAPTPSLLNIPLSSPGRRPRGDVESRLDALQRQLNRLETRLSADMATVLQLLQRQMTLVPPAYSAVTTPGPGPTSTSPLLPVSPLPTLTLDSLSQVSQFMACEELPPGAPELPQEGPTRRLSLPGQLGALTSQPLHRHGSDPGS
Chain of D(1B) dopamine receptor (Homo sapiens) (P21918 whole entry): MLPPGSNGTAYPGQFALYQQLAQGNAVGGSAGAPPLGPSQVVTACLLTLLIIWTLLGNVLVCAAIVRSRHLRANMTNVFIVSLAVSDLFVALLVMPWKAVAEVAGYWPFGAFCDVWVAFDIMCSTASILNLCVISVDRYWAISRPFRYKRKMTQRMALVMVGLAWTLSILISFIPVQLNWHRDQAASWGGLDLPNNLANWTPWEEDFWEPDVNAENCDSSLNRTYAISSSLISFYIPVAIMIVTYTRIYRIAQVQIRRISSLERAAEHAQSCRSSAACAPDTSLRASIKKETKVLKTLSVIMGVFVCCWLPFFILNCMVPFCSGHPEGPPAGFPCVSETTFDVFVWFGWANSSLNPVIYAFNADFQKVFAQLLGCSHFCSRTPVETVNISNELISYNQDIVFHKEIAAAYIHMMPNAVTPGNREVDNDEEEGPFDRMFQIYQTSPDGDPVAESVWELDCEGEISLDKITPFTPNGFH

| SMILES | inhibition (Rattus norvegicus [1]) | solubility [2] [µM] | Activity (Mus musculus [3]) | Activity [4] [%] | inhibition (INH) [5] | inhibition [6] | t1/2 (Liver) [h] | solubility [7] [µM] | Activity (Rattus norvegicus [8]) [%] | Drug metabolism [9] | Drug metabolism [10] | Drug metabolism [11] | Drug metabolism [12] | Activity (Rattus norvegicus [13]) [m] | Activity (Rattus norvegicus [14]) [m] | Activity (HepG2) | Fu (Brain) | Activity (Mus musculus [15]) | Activity (Mus musculus [16]) | Activity (Rattus norvegicus [17]) [meter/s] |
| --- | --- | --- | --- | --- | --- | --- | --- | --- | --- | --- | --- | --- | --- | --- | --- | --- | --- | --- | --- | --- |
| COc1ccc(-n2nc3c4ccc(OC)cc4[nH]cc-3c2=O)cc1 | Active | 27.8 (≈ 8.93 µg/mL) | Non-Toxic | < 0 | Not Active | Active | 3.6 | 24.3 (≈ 7.81 µg/mL) |  |  |  |  |  |  |  |  |  |  |  |  |
| [2H]C([2H])([2H])Oc1ccc(-n2nc3c4ccc(OC)cc4[nH]cc-3c2=O)cc1 |  |  | Non-Toxic |  | Not Active |  |  |  | 22.36 | Metabolite_Detected | Metabolite_Detected | Metabolite_Detected | Metabolite_Detected | 5.84 | 11.01 | Non-Toxic | 0.194 | Non-Toxic | Toxic | 0.2 |
